HCT116 PTEN-null = growth suppression of PTEN-null HCT116, primary screen, cell-based, CellTiter-Glo. HCT116 PTEN-null viability, 60 h; active compounds read low. viability, % at 10 µM. 140,000 compounds, 1.2% hits. AID 827, 2007;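 active = viability at or below a set limit, 4 SD under the median of all tested compounds, cut at about 3.7% in these data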;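 note: PTEN knockout HCT116 line with beta catenin targeted HCT116 as companion control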
H69AR inhibit = proliferation blockers of H69AR lung cancer cells, primary screen, cell-based, human, 86K library | 85,000 compounds, 6% hits | AID 598, 2007 | viability, % at 10 µM | H69AR lung tumor viability, ATP luminescence, 72 h; active compounds read low;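 active = viability at or below 40%; inactive = viability above 40%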;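 note: multidrug resistant small cell line overexpressing MRP-1 efflux transporter; 100% = mean luminescence of untreated control wells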
bCat KO growth = primary screen for growth suppressors in beta-catenin knockout HCT116 cells (colon tumor, human) | HCT116 beta-catenin knockout viability, CellTiter-Glo, 60 h; active compounds read low | 140,000 compounds, 1.5% hits | viability, % at 10 µM;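 active = viability at or under a set limit, the compound median less 4 SD, cut at about 6% in these data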;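 note: 0% = Hyamine 1622 control at 20 µM and 100% = untreated cell control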
Lung fibro prol = antiproliferative effect on LL 47 fibroblasts – human, LL 47 cells, CellTiter-Glo luminescence, primary screen | LL 47 human lung fibroblast viability, ATP luminescence; active compounds read low | viability, % at 10 µM | 85,000 compounds, 1.1% hits;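 active = viability at or below 50% in the single dose screen; inactive = viability above 50%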;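 note: compound exposure lasted 72 h before the ATP readout; 100% = median luminescence of untreated cell-only wells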
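Material: Human LL 47 lung fibroblast cells | Input: 1,150 cells/well | Buffer or medium: IMEM plus 15% FBS | Compound dosing: 0.1% DMSO in all compound wells | Times: Overnight cell rest, 72 h compound treatment at 37 °C | Signal: CellTiter-Glo luminescence measuring cellular ATP | Measure: % viability versus median cells-only luminescence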
HUVEC inhibit = inhibitors of HUVEC proliferation, primary screen, cell-based, 384-well | CellTiter-Glo luminescence, 72 h; active compounds read low | viability, % at 10 µM (by protocol) | 86,000 compounds, 1.1% hits | AID 648, 2007;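 active = viability at or below 30%; inactive = viability above 30%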;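 note: 100% = median luminescence of DMSO-only cell control wells on each plate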
Candida biofilm = clotrimazole potentiators killing Candida biofilms, primary screen, with clotrimazole, Alamar Blue. C. albicans biofilm + clotrimazole. 85,000 compounds, 0.14% hits. AID 834, 2007. inhibition, % at 6 µM;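 active = inhibition above 20%; inactive = inhibition below 20%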;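 note: preformed 24 hr biofilms exposed to compound for 48 hr; 0% = biofilm without compound and 100% = blank killed by clotrimazole plus chlorhexidine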
* marks the source's active call; other numbers are inactive results; · = not tested or not shown. Only a selection was taken, and hits are over-represented in it overall.

SMILES	HCT116 PTEN-null	H69AR inhibit	bCat KO growth	Lung fibro prol	HUVEC inhibit	Candida biofilm
Cc1ccc2cc(C=C(C#N)C#N)c(Cl)nc2c1	22	·	20	·	·	·
CN(C)c1ccc(/C=C/[N+](=O)[O-])cc1	3.5*	·	2.7*	·	·	·
CCOC(=O)C(C)(CC)NC(=O)CSP(=S)(OCC)OCC (stereo unspecified)	93	94	97	109	104	-4
NS(=O)(=O)c1ccc(N=Cc2c(O)n(C3CCCCC3)c(=O)n(C3CCCCC3)c2=O)cc1	·	0.9*	17	39*	1.8*	3
Oc1cccc(/C=N/NP(=S)(c2ccccc2)c2ccccc2)c1	98	·	90	·	·	·
O=C1NC(=O)C2(Cc3ccccc3N3CCCC32)C(=O)N1c1ccccc1 (stereo unspecified)	94	102	87	90	87	2
CCN(c1ccc(C(O)(C(=O)OC)C(F)(F)F)cc1)S(=O)(=O)c1ccc(C)cc1 (stereo unspecified)	108	100	98	101	101	5
COc1ccc(Oc2cc(NC(=O)c3nn(C)cc3[N+](=O)[O-])cc([N+](=O)[O-])c2)cc1	1.4*	·	1.6*	·	·	·
CN1/C(=C\C=Nc2ccccc2)C(C)(C)c2ccccc21	56	·	69	·	·	·
Cn1c(O)c(/C=N/c2ccccn2)c(=O)n(C)c1=O	104	84	92	100	90	4
O=C(c1ccco1)c1cn(Cc2ccc(Cl)cc2)c2ccccc12	60	11*	53	95	71	2
O=C1C(=O)c2cccc3cccc1c23	37	·	27	·	·	·
O=C1C(=O)c2ccccc2-c2ccccc21	2.2*	·	1.7*	·	·	·
N#Cc1ccccc1Cn1cc(C(=O)c2cccs2)c2ccccc21	78	90	87	88	89	4
CC1(C)C(C(=O)NN2C(=O)c3ccccc3C2=O)C1(C)C	92	·	93	·	·	·
Cc1nn(Cc2ccccc2)c(C)c1C(=O)OCC(=O)NC1CCS(=O)(=O)C1 (stereo unspecified)	102	·	96	·	·	·
CCOC(=O)C1SC2(C(F)F)CC1(O)c1c(c(OC)c3occc3c1OC)O2 (stereo unspecified)	92	68	106	100	88	2
O=C(c1cccs1)c1cn(Cc2ccccc2Cl)c2ccccc12	75	34*	78	92	93	-5
CCC(CC)C1C(C#N)=C(N)Oc2c1c(=O)oc1ccccc21 (stereo unspecified)	76	37*	80	88	87	-2
CCCCCCCSc1cc(OC)c(CCN(C)C)cc1OC	1.3*	·	1.2*	·	·	·
O=P1(Nc2ccc(F)cc2)COc2ccccc2OC1	96	99	103	97	94	-1
CCCNC(=O)c1c(N)n(Cc2ccc3c(c2)OCO3)c2nc3ccccc3nc12	72	·	80	·	·	·
CCn1nc(-c2ccccc2)nc2c(=O)n(C)c(=O)nc1-2	1.4*	·	0.7*	·	·	·
Cc1cc(C)n(CCOC(=O)C2C(C=C(Cl)Cl)C2(C)C)n1 (stereo unspecified)	86	93	81	93	100	5
COc1ccccc1N=Cc1c(O)n(C)c(=O)n(C)c1=O	95	1.3*	92	93	97	2
SMILES	HCT116 PTEN-null	H69AR inhibit	bCat KO growth	Lung fibro prol	HUVEC inhibit	Candida biofilm
CC(C)n1nnnc1CN1CCN(C)CC1	112	97	102	98	97	0
CC[N+](C)(CC)CCCOC(=O)C(O)(c1ccccc1)C1CCCCC1 (stereo unspecified)	104	75	98	100	94	-2
COCCNC(=O)c1c(N)n(CCC(C)C)c2nc3ccccc3nc12	74	15*	83	102	71	-2
CC(C)CNC(=O)c1c(N)n(Cc2ccc3c(c2)OCO3)c2nc3ccccc3nc12	20	26*	32	88	49	-1
O=C(NC1CN2CCC1CC2)c1cc(Cl)c([N+](=O)[O-])c2nc[nH]c12 (stereo unspecified)	0.6*	·	0.8*	·	·	·
CN(C)c1ccc(C(=O)c2ccc(N(C)C)cc2)cc1	24	16*	19	55	41	5
FC(F)(F)c1ccc2c(c1)ncn2C1CCN(Cc2nnnn2C2CCCCC2)CC1	70	37*	76	96	85	2
C1=C(CCNCc2ccccc2)CCCC1	98	·	93	·	·	·
COc1ccc2nc(NC3=NCCN3)sc2c1	95	·	92	·	·	·
CC1CCC[C@H](O)CCCCCc2cc(O)cc(O)c2C(=O)O1 (stereo partly specified)	93	·	105	·	·	·
O[C@H]1C2CCC1C(N1CCCCC1)CC2 (stereo partly specified)	91	94	94	98	96	3
CC(C)CCNC(=O)c1c(N)n(Cc2ccc3c(c2)OCO3)c2nc3ccccc3nc12	19	6.1*	22	67	15*	4
Cc1sc2c(c1C)C(c1ccc(C(C)(C)C)cc1)=NCC(=O)N2CC(=O)Nc1nccs1	27	·	60	·	·	·
O=C1NC(=O)C2(Cc3ccccc3N3CCOCC32)C(=O)N1c1ccccc1 (stereo unspecified)	24	19*	28	94	72	3
C[C@H]1CCC[C@@H](O)CCC/C=C/c2cc(O)cc(O)c2C(=O)O1	43	6.5*	47	70	34	6
NC(=O)c1cn(C2OC(CO)C(O)C2O)c2ncnc(N)c12 (stereo unspecified)	3.0*	·	2.7*	·	·	·
CN1/C(=C\C=C\C2=[N+](C)c3ccc4ccccc4c3C2(C)C)C(C)(C)c2ccccc21	0.1*	0.1*	0.4*	1.6*	2.0*	-16
CCCCCSc1cc(OC)c(CCN)cc1OC	37	·	27	·	·	·
CN1CSC(=S)N(C)C1	78	28*	79	99	102	1
CC1CCC/C=C/C2CC(O)CC2C(O)/C=C/C(=O)O1 (stereo unspecified)	8	2.9*	2.8*	11*	8.3*	8
O=C(c1ccccc1)C(CN1CCCC1)c1ccccc1 (stereo unspecified)	1.5*	·	1.8*	·	·	·
COC(=O)OCC12CCC(O1)C1(C)C(=O)OCC21 (stereo unspecified)	100	·	105	·	·	·
C[C@H]1CCC[C@H](O)CCCCCc2cc(O)cc(O)c2C(=O)O1	74	32*	71	85	47	4
C/C(=C\c1ccc(N(C)C)cc1)[N+](=O)[O-]	2.1*	·	6	·	·	·
CCn1c(O)c(C=Nc2ccc(S(N)(=O)=O)cc2)c(=O)n(CC)c1=S	76	·	74	·	·	·
CCOP(=O)(C#CC(C)(C)C)C1(O)CCCCC1 (stereo unspecified)	94	90	91	90	95	5
COc1ccc(-c2csc(NC(=O)COC(=O)Cc3ccccc3)n2)cc1OC	103	·	94	·	·	·
